The list is not random: actives were taken first. Their share in the collection is about 5.8%.
IDH1 mut inh: inhibitors of IDH1 R132H reductase, primary screen, biochemical, plate reader, single point; Isocitrate dehydrogenase [NADP] cytoplasmic (Homo sapiens), O75874; diaphorase/resazurin fluorescence, 60 min; inhibition, % at 10 µM; 0.18% of 70,000 active; AID 624101, 2012; in the data active = inhibition above about 34%; inconclusive = no clear call, values can overlap the other calls; inactive = below about 11%;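 note: 0% = DMSO and 100% = no enzyme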
T cruzi growth-1: T. cruzi intracellular proliferation inhibitors, primary screen, cell-based, beta-gal Tulahuen parasites, NIH3T3 host, luminescence | T. cruzi beta-gal in NIH3T3, GalScreen luminescence, 90 h | inhibition, % at 8.34 µM | 5.9% of 77,000 active;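 active = mean inhibition above about 93%, with at least 55% of replicates each passing it, limit read from the data, passing the limit was not always enough; inconclusive = only one of those two conditions holds; inactive = neither condition holds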
GASC1 inh: inhibitors of GASC-1 (KDM4C) histone demethylase, primary screen, biochemical, single concentration HTS; Lysine-specific demethylase 4C (Homo sapiens), Q9H3R0; inhibition, % at 12.5 µM; GST-KDM4C 2-372, H3K9me3 peptide, LANCE TR-FRET; 0.15% of 96,000 active;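 active = mean replicate inhibition above about 25%, with at least 55% of replicates also reaching it, limit read from the data, passing the limit was not always enough; inconclusive = only one of those two conditions met; inactive = neither condition met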
Target sequence (Q9H3R0 2-372 limits assumed): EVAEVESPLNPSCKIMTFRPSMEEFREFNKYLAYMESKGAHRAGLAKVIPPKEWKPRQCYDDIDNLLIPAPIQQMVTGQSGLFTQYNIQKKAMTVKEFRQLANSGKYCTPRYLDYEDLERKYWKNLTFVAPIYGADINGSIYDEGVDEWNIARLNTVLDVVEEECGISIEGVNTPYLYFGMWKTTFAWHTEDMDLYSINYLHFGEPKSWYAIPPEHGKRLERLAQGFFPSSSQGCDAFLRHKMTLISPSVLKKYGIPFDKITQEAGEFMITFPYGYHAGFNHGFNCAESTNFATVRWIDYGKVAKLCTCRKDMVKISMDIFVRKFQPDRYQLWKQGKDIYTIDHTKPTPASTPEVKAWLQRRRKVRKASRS
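System – N-terminal GST-fused human GASC-1 (KDM4C) fragment, residues 2-372 · Input – enzyme final amount 10 nM · Technique – LANCE TR-FRET, Eu antibody, ULight-streptavidin, EDTA, ex 340 nm, em 618/671 nm · Medium – HEPES buffer, pH 7.5, plus ascorbate · Incubation – enzyme reaction 30 min, then detection 60 min, both room temperature · Reagent – H3K9me3 peptide with Fe(II)/2OG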
Pf Dd2 inh: P. falciparum Dd2 growth inhibitors, primary screen, SYBR Green fluorescence, single dose replicates | 72 h; hits give low values | activity change, % at 10 µM | 2.3% of 94,000 active | AID 1159554, 2015; in the data active = activity change below about -80%; inconclusive = no clear call, values can overlap the other calls
T cruzi growth-2: T. cruzi intracellular proliferation inhibitors, confirmation, cell-based, NIH3T3 host, beta-gal parasite, luminescence, cherry-pick; shares compounds with T cruzi growth-1; T. cruzi beta-gal in NIH3T3, GalScreen luminescence, 90 h; inhibition, % at 8.35 µM; 72% of 5,600 active; AID 651739, 2012;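 active = mean replicate inhibition above about 95% and at least 55% of replicates individually reaching it, limit read from the data; inconclusive = only one of the two criteria is met; inactive = neither criterion is met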
T cruzi growth-3: inhibitors of intracellular T. cruzi replication, confirmation, NIH3T3 host cells, beta-gal parasites, cherry-pick, set 2. shares compounds with T cruzi growth-1. T. cruzi beta-gal in NIH3T3, GalScreen luminescence, 90 h. 21% of 5,600 active. inhibition, % at 2.09 µM;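 active = mean inhibition above about 95%, with at least 55% of replicates also reaching it, limit read from the data; inconclusive = meets just one of the two conditions; inactive = meets neither condition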;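 note: plate controls were neutral control median for no effect and positive control median for full effect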
NIH3T3 tox: cytotoxicity in mouse NIH/3T3 fibroblasts, confirmation, cytotoxicity control for T. cruzi proliferation inhibitor project, cell-based, cherry-pick, single point; shares compounds with T cruzi growth-1; cytotoxicity (signal decrease), % at 8.35 µM; NIH/3T3 viability, CellTiter-Glo ATP luminescence, 90 h; AID 651742, 2012; 14% of 5,600 active;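 active = mean signal decrease across replicates above about 35% based on untreated-well scatter, with enough replicates individually passing, limit read from the data; inconclusive = no rule stated though some were filed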;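 note: 0% = median of neutral control wells and 100% = median of positive control wells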
NIH3T3 tox 2: NIH/3T3 fibroblast cytotoxicity, confirmation, cytotoxicity control, cell-based, cherry-pick, single point, set 2; shares compounds with T cruzi growth-1; NIH/3T3 viability, CellTiter-Glo ATP luminescence, 90 h; inhibition, % at 24.9 µM; 56% of 5,600 active;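 active = mean loss of cell viability signal at or above a set limit, and enough replicates individually reaching it; inconclusive = meets only the mean limit or only the replicate share; inactive = meets neither condition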;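 note: 0% = median of neutral control wells and 100% = median of positive control wells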
Numbers without * were called inactive; ? = inconclusive; nt = no result shown; ! = not confirmed by another sample.

SMILES	IDH1 mut inh	T cruzi growth-1	GASC1 inh	Pf Dd2 inh	T cruzi growth-2	T cruzi growth-3	NIH3T3 tox	NIH3T3 tox 2
CN(C)CC(=O)N1CCCCN2[C@H](CO)[C@@H](c3ccc(-c4cccnc4)cc3)[C@@H]2C1	nt	101*	0	-39	40	-5	-17	-12
O=C(Nc1ccc2c(c1)OCO2)N[C@@H]1CC[C@@H](CCNC(=O)C2CCCC2)O[C@@H]1CO	1	nt	0	-11	nt	nt	nt	nt
Cc1cccc(-c2ccc([C@@H]3[C@@H](CO)N4CCCCN(Cc5ccncc5)C[C@@H]34)cc2)c1	nt	71	3	4	nt	nt	nt	nt
O=C(NC1CCCC1)N1CCCCN2[C@H](CO)[C@H](c3ccc(-c4ccccc4)cc3)[C@@H]2C1	nt	113*	2	16	113*	79	-17	63*
OC[C@@H]1[C@@H](c2ccc(-c3ccccc3F)cc2)[C@@H]2CN(Cc3ccncc3)CCCCN12	nt	75	3	7	nt	nt	nt	nt
C[C@H](CO)N1C[C@H](C)[C@@H](CN(C)C(=O)CN2CCOCC2)Oc2ncc(-c3cncnc3)cc2C1=O	-1	?	1	-16	-8	14	-2	-4
C[C@H]1CCCCO[C@H](CN(C)C(=O)Nc2ccc(F)cc2)[C@@H](C)CN([C@@H](C)CO)C(=O)c2cc(NC(=O)Nc3ccc(C(F)(F)F)cc3)ccc2O1	nt	86	-2	-57	nt	nt	nt	nt
C[C@H](CO)N1C[C@H](C)[C@H](CN(C)C(=O)Nc2cccc3ccccc23)Oc2ncc(-c3cc4ccccc4o3)cc2C1=O	0	?	1	-49	102*	89	45*	102*
C[C@H](CO)N1C[C@H](C)[C@H](CN(C)Cc2ccc(C(=O)Nc3ccccc3N)cc2)Oc2c(NC(=O)C3CC3)cccc2C1=O	nt	98*	0	-16	106*	94	1	43*
O=C(CN1CCOCC1)N1CCCCN2[C@H](CO)[C@H](c3ccc(C#Cc4ccccc4F)cc3)[C@@H]2C1	nt	106*	1	6	101*	58	45*	76*
O=C(Nc1cccc(F)c1)N1CCCCN2[C@@H](CO)[C@H](c3ccc(C#Cc4cccnc4)cc3)[C@@H]2C1	nt	103*	-1	-76	103*	79	26	101*
CN(C)C(=O)[C@@H]1[C@@H](CO)[C@@H]2Cn3c(ccc(-c4cccc(F)c4)c3=O)[C@H]1N2Cc1ccccc1	nt	103*	1	nt	13	15	-12	7
COc1cccc(-c2ccc([C@H]3[C@H](CO)N4C(=O)CN(C(=O)c5ccncc5)C[C@@H]34)cc2)c1	nt	nt	1	-9	nt	nt	nt	nt
O=C(Nc1ccc(F)cc1)N1CCCCN2[C@@H](CO)[C@@H](c3ccc(C#Cc4ccccc4)cc3)[C@@H]2C1	nt	121*	-4	-78	108*	115*	118*	105*
Cc1ccc([N+](=O)[O-])cc1NC(=O)CSc1nnnn1C1CC2CCC1C2 (stereo not given)	-1	nt	nt	nt	nt	nt	nt	nt
Cc1noc(C)c1S(=O)(=O)N(C)C[C@@H]1OCCCC[C@@H](C)Oc2ccc(NC(=O)Nc3cccc4ccccc34)cc2C(=O)N([C@H](C)CO)C[C@H]1C	1	109*	-9	-82*	110*	100*	-7	?
